Assay results from ChEMBL document CHEMBL4017487, “Design and Synthesis of γ- and δ-Lactam M1 Positive Allosteric Modulators (PAMs): Convulsion and Cholinergic Toxicity of an M1-Selective PAM with Weak Agonist Activity” (J Med Chem, 2017).

How the values were obtained:
MDR1 = assay: Efflux ratio of permeability from basolateral to apical side over apical to basolateral side in MDCK1 cells expressing MDR1; type: ADME, cell-based, Canis lupus familiaris; details: dog, MDCK-MDR1
Method in brief: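 MDCKI-MDR1 cells (MDCK epithelial line transfected with MDR1/P-gp; from the NIH). Permeability measured as a rate in 10−6 cm/s in both directions; value is the BA/AB ratio.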

[1] = Ratio of AUC in iv or po dosed mouse brain to plasma; type: ADME, organism-based; details: read-out: Ratio AUC
Method in brief: (§1)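 Brain/plasma ratio computed from AUC of total drug in brain and total drug in plasma.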

[2] = Oral bioavailability in rat at 2 mg/kg administered as single dose; type: ADME, organism-based; details: in vivo
[3] = Unbound plasma concentration in rat at 2 mg/kg, po or 0.5 mg/kg, iv administered as single bolus dose; type: ADME, organism-based
Method in brief: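 Rat PK: IV bolus given as a solution, 0.5 mg/kg in 20% HPBCD; oral dose given as a suspension, 2 mg/kg in 0.5% methylcellulose. Fraction unbound in plasma determined.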

[4] = Ratio of AUC in dog brain to plasma at 0.5 mg/kg, po or 0.1 mg/kg, iv administered as single bolus dose; type: ADME, organism-based, Canis lupus familiaris; details: read-out: Ratio AUC; method in brief: as §1
[5] = target: Muscarinic acetylcholine receptor M3 (Homo sapiens, UniProt P20309); assay: Agonist activity at human muscarinic acetylcholine receptor M3 expressed in CHO cells assessed as increase in calcium mobilization incubated for 10 mins by Fluo-8-AM dye based FLIPR assay; type: cell-based
Method in brief: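 Recombinant functional human M2–M5 assays, each run in agonist and PAM modes at concentrations up to 10 μM.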

[6] = target: Dual 3',5'-cyclic-AMP and -GMP phosphodiesterase 11A (Homo sapiens, UniProt Q9HCR9); assay: Inhibition of PDE11A4 (unknown origin)
[7] = Selectivity ratio of EC50 for human muscarinic acetylcholine receptor M5 expressed in CHO cells to EC50 for human muscarinic acetylcholine receptor M1 expressed in CHO cells; type: ADME, cell-based
[8] = target: T1, Muscarinic acetylcholine receptor M1 (Homo sapiens, UniProt P11229); assay: Positive allosteric modulation of human muscarinic acetylcholine receptor M1 expressed in CHO cells assessed as increase in acetylcholine-induced beta-arrestin recruitment by measuring functional co-operativity with acetylcholine; type: ADME, cell-based
T1 sequence (P11229 whole entry): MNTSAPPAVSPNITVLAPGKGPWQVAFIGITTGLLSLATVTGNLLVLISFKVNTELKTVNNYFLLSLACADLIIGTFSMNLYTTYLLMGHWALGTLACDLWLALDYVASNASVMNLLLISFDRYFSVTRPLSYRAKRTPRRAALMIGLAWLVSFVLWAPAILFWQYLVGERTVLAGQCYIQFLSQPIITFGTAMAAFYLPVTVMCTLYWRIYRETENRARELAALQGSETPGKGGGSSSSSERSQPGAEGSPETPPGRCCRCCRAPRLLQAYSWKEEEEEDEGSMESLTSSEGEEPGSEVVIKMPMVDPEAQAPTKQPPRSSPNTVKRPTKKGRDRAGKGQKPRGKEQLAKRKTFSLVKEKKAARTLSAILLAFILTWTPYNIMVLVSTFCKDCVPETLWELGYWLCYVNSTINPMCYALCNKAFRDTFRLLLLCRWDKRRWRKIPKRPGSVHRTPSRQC

[9] = target: T1, Muscarinic acetylcholine receptor M1; assay: Ratio of positive allosteric modulation of human muscarinic acetylcholine receptor M1 expressed in CHO cells assessed as increase in acetylcholine-induced calcium mobilization by measuring functional co-operativity with acetylcholine to Kb human muscarinic acetylcholine receptor M1 expressed in CHO cells assessed as increase in calcium mobilization; type: ADME, cell-based
Plasma [10] = assay: Unbound plasma concentration in amphetamine-induced hyperlocomotion C57BL/6 mouse at 0.3 mg/kg, sc measured after 1 hr by LC-MS/MS analysis; type: ADME, organism-based; details: in vivo
Method in brief: (§2)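 Satellite group of C57BL/6 mice from the amphetamine-stimulated locomotor study, N = 2/dose at 0.32, 1 and 3.2 mg/kg. Dosed sc as a solution in 10/90 Cremophor/water. Unbound plasma and brain concentrations measured at T = 1 h.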

Brain = assay: Unbound brain concentration in amphetamine-induced hyperlocomotion C57BL/6 mouse at 0.3 mg/kg, sc measured after 1 hr by LC-MS/MS analysis; type: ADME, organism-based; details: in vivo; method in brief: as §2
Plasma [11] = assay: Unbound plasma concentration in amphetamine-induced hyperlocomotion C57BL/6 mouse at 1 mg/kg, sc measured after 1 hr by LC-MS/MS analysis; type: ADME, organism-based; details: in vivo; method in brief: as §2
Plasma [12] = assay: Unbound plasma concentration in scopolamine-induced memory impairment Wistar rat model at 0.32 mg/kg, sc measured after 1.25 hrs by LC-MS/MS analysis; type: ADME, organism-based; details: in vivo
Method in brief: (§3)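 Rats from a satellite group of the scopolamine (0.32 mg/kg) Morris water maze study, N = 2/dose. Dosed sc as a solution in 20% hydroxypropyl β-cyclodextrin. Compound concentrations measured in plasma only at T = 1.25 h.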

Plasma [13] = assay: Unbound plasma concentration in scopolamine-induced memory impairment Wistar rat model at 1 mg/kg, sc measured after 1.25 hrs by LC-MS/MS analysis; type: ADME, organism-based; details: in vivo; method in brief: as §3
Rattus norvegicus [14] = assay: Unbound Cmax in rat plasma at 1 mg/kg, po administered as single dose; type: ADME, organism-based; details: in vivo
Method in brief: (§4)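 Rats (3/sex/dose) dosed orally once, 1 or 5 mg/kg as a 0.5% methylcellulose suspension.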

Rattus norvegicus [15] = assay: Unbound AUC (0 to 24 hrs) in rat plasma at 5 mg/kg, po administered as single dose; type: ADME, organism-based; details: in vivo; method in brief: as §4
Rattus norvegicus [16] = assay: Unbound AUC (0 to 24 hrs) in rat plasma at 15 mg/kg, po administered as single dose; type: ADME, organism-based; details: in vivo
[17] = Cholinergic toxicity in po dosed rat administered as single dose after 1 to 1.5 hrs post dose; type: organism-based; details: in vivo
Method in brief: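 Rat single oral dose escalation, 3/sex/dose. 1 and 5 mg/kg as a 0.5% methylcellulose suspension; 15 and 45 mg/kg as a nanosuspension (1.25% w/v hydroxypropyl cellulose SL, 0.05% docusate sodium in water).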

Canis familiaris [18] = assay: Unbound Cmax in dog plasma at 5 mg/kg, po administered as single dose using spray dried dispersion formulation; type: ADME, organism-based, Canis lupus familiaris; details: in vivo
Canis familiaris [19] = assay: Cholinergic toxicity in dog assessed as transient salivation at 5 mg/kg, po administered as single dose using spray dried dispersion formulation after 1 to 4 hrs; type: organism-based, Canis lupus familiaris; details: in vivo
Method in brief: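 Dog single oral dose escalation: 1/sex at 5 mg/kg for each formulation; 1 female at 15 mg/kg. Spray-dried dispersion: 23% drug loading with 0.5% methylcellulose and 100 mM citrate buffer. Clinical signs timed in approximate hours postdose; unbound plasma Cmax.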

[20] = target: T1, Muscarinic acetylcholine receptor M1; assay: Displacement of [3H]PT-1284 human muscarinic acetylcholine receptor M1 expressed in CHO cell membranes after 90 mins scintillation counting method
Mus musculus = assay: In vivo agonist activity at muscarinic acetylcholine receptor M1 in C57BL/6 mouse assessed as unbound brain concentration required to show 2 fold increase in IP1 accumulation in striatum at 1 to 10 mg/kg, sc measured after 2 hrs; type: organism-based
Method in brief: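 Cb,u giving a 2-fold rise in striatal IP1 in C57BL/6 mice, estimated by interpolation of individual-mouse IP1 versus free brain exposure data.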

[21] = Ratio of unbound Cmax in rat brain assessed as convulsions at 45 mg/kg, po administered as single dose to unbound brain concentration for agonist activity at muscarinic acetylcholine receptor M1 in C57BL/6 mouse assessed as required to show 2 fold increase in IP1 accumulation in striatum at 1 to 10 mg/kg, sc; type: organism-based

Dual 3',5'-cyclic-AMP and -GMP phosphodiesterase 11A, sequence (Q9HCR9 whole entry): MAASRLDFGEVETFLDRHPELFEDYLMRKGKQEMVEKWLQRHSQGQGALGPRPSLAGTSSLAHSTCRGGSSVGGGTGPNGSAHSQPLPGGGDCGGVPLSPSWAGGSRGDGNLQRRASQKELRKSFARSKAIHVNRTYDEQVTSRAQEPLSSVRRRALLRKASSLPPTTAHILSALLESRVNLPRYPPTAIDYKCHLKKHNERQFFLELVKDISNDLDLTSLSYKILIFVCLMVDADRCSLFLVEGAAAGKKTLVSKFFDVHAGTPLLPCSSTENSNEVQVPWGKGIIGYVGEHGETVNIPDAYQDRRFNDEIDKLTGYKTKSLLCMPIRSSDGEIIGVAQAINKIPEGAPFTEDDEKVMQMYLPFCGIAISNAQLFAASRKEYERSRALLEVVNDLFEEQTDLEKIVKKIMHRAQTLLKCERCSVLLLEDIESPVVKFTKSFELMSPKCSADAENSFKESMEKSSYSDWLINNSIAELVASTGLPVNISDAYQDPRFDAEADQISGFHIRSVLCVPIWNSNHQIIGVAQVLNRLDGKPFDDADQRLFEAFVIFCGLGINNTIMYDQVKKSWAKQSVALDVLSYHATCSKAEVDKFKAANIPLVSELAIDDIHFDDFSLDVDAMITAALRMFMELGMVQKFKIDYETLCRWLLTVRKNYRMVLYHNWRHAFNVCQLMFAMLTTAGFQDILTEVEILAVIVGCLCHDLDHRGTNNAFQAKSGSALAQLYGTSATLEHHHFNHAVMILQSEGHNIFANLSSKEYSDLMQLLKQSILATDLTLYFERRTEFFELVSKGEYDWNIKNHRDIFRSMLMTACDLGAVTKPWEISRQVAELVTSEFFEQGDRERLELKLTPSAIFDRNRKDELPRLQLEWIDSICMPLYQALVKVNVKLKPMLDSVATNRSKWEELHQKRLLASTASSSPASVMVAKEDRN
Muscarinic acetylcholine receptor M3, sequence (P20309 whole entry): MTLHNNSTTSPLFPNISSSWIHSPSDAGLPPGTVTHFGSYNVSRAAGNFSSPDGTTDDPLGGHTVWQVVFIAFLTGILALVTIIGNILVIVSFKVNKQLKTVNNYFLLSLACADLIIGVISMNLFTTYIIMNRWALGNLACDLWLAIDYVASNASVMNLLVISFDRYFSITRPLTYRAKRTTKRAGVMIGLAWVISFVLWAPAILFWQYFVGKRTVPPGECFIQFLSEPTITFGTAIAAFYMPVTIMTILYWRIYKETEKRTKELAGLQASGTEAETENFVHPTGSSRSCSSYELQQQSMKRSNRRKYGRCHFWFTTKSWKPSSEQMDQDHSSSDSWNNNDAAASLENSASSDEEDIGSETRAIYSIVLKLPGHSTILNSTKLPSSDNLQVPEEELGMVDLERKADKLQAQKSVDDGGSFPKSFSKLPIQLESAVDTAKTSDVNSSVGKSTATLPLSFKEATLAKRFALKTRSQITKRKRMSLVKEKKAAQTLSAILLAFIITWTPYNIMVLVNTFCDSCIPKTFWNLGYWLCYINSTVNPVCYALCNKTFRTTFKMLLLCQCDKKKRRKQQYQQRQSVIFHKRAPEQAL

For `Cc1cc2c(cc1Cc1ccc(-c3cocn3)cc1)C(=O)N([C@H]1CCOC[C@@H]1O)C2`, which efflux ratio (MDR1) is on record?
Its efflux ratio is 11.

And the Kp [1]?
Its Kp is 0.1.

What about the bioavailability [2] of the same compound?
Its bioavailability is 91%.

What about the fraction unbound [3] of the same compound?
Its fraction unbound is 0.035.

And the Kp [4]?
The Kp was 0.7.

And the EC50 [5]?
Its EC50 is greater than 10 µM.

And the IC50 [6]?
The IC50 was 5.06 µM.

And the “Ratio EC50” value [7]?
The value was greater than 200.

What about the “log(activity)” value [8] of the same compound?
Its value is 2.9.

What about the Ratio [9] of the same compound?
The Ratio was 70.

And the “Cp(f)” value (Plasma [10])?
Its value is 7.3 nM.

And the “Drug uptake(free)” value (Brain)?
Its value is 3.8 nM.

What about the “Cp(f)” value (Plasma [11]) of the same compound?
Its value is 46 nM.

What about the “Cp(f)” value (Plasma [12]) of the same compound?
Its value is 17 nM.

And the “Cp(f)” value (Plasma [13])?
The value was 66 nM.

What about the fCmax (Rattus norvegicus [14]) of the same compound?
Its fCmax is 73 nM.

What about the fAUC (Rattus norvegicus [15]) of the same compound?
The fAUC was 4.927 µM·h.

What about the fAUC (Rattus norvegicus [16]) of the same compound?
Its fAUC is 20.609 µM·h.

What about the NOAEL [17] of the same compound?
Its NOAEL is 15 mg/kg.

And the fCmax (Canis familiaris [18])?
Its fCmax is 446 nM.

What about the Activity (Canis familiaris [19]) of the same compound?
Its Activity is “Toxic”.

What about the Ki [20] of the same compound?
The Ki was 0.016 µM.

What about the “Drug uptake(free)” value (Mus musculus) of the same compound?
The value was 22 nM.

And the selectivity ratio [21]?
Its selectivity ratio is 20.
